Assay results taken from ChEMBL document CHEMBL1944570, “Discovery of 4''-ether linked azithromycin-quinolone hybrid series: influence of the central linker on the antibacterial activity” (ACS Med Chem Lett, 2011).
≈ marks a conversion by molar mass, not a printed value.

What was measured:
Format in all cases: functional
Streptococcus pneumoniae [1] = assay: Antibacterial activity against constitutive MLS resistant Streptococcus pneumoniae by agar microdilution method
Method in brief: (§1)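 MIC by agar microdilution following NCCLS standards; strains drawn from the PLIVA Research Institute culture collection. MIC reported in μg/mL.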

Streptococcus pyogenes [2] = assay: Antibacterial activity against Streptococcus pyogenes with inducible resistance to MLS by agar microdilution method; method in brief: as §1
Streptococcus pyogenes [3] = assay: Antibacterial activity against efflux mediated macrolide resistant Streptococcus pyogenes by agar microdilution method; method in brief: as §1
Staphylococcus aureus [4] = assay: Antibacterial activity against ciprofloxacin-resistant Staphylococcus aureus by agar microdilution method; method in brief: as §1
Streptococcus pneumoniae [5] = assay: Antibacterial activity against erythromycin-susceptible Streptococcus pneumoniae by agar microdilution method; method in brief: as §1
Haemophilus influenzae = assay: Antibacterial activity against Haemophilus influenzae B0529 by agar microdilution method
Method in brief: (§2)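 Agar microdilution MIC per NCCLS standards against strains from the Pliva Research Institute culture collection; values in µg/mL. Panel included erythromycin-susceptible strains and strains with inducible or constitutive MLS resistance.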

Staphylococcus aureus [6] = assay: Antibacterial activity against constitutive MLS resistant Staphylococcus aureus by agar microdilution method; method in brief: as §1
Streptococcus pyogenes [7] = assay: Antibacterial activity against erythromycin-susceptible Streptococcus pyogenes by agar microdilution method; method in brief: as §1
Staphylococcus aureus [8] = assay: Antibacterial activity against erythromycin-susceptible Staphylococcus aureus by agar microdilution method; method in brief: as §2
Streptococcus pyogenes [9] = assay: Antibacterial activity against constitutive MLS resistant Streptococcus pyogenes by agar microdilution method; method in brief: as §1
Staphylococcus aureus [10] = assay: Antibacterial activity against efflux mediated macrolide resistant Staphylococcus aureus by agar microdilution method; method in brief: as §1
Staphylococcus aureus [11] = assay: Antibacterial activity against Staphylococcus aureus with inducible resistance to MLS by agar microdilution method; method in brief: as §1
Moraxella catarrhalis = assay: Antibacterial activity against Moraxella catarrhalis by agar microdilution method; method in brief: as §2
Streptococcus pneumoniae [12] = assay: Antibacterial activity against efflux mediated macrolide resistant Streptococcus pneumoniae by agar microdilution method; method in brief: as §1

Row | SMILES | MIC (Streptococcus pneumoniae [1]) [µg/mL] | MIC (Streptococcus pyogenes [2]) [µg/mL] | MIC (Streptococcus pyogenes [3]) [µg/mL] | MIC (Staphylococcus aureus [4]) [µg/mL] | MIC (Streptococcus pneumoniae [5]) [µg/mL] | MIC (Haemophilus influenzae) [µg/mL] | MIC (Staphylococcus aureus [6]) [µg/mL] | MIC (Streptococcus pyogenes [7]) [µg/mL] | MIC (Staphylococcus aureus [8]) [µg/mL] | MIC (Streptococcus pyogenes [9]) [µg/mL] | MIC (Staphylococcus aureus [10]) [µg/mL] | MIC (Staphylococcus aureus [11]) [µg/mL] | MIC (Moraxella catarrhalis) [µg/mL] | MIC (Streptococcus pneumoniae [12]) [µg/mL]
1 | CCOC(=O)c1cn(CC)c2ccc(N3CCN(CCO[C@H]4[C@H](C)O[C@@H](O[C@H]5[C@H](C)[C@@H](O[C@@H]6O[C@H](C)C[C@H](N(C)C)[C@H]6O)[C@](C)(O)C[C@@H](C)CN(C)[C@H](C)[C@H]6OC(=O)O[C@]6(C)[C@@H](CC)OC(=O)[C@@H]5C)C[C@@]4(C)OC)CC3)cc2c1=O | 64 (≈ 56.6 µM) | 1 (≈ 0.885 µM) | 16 (≈ 14.2 µM) | ≥ 64 | ≤ 0.125 | 1 (≈ 0.885 µM) | > 64 | ≤ 0.125 | 0.5 (≈ 0.442 µM) | 64 (≈ 56.6 µM) | 8 (≈ 7.08 µM) | 64 (≈ 56.6 µM) | 0.25 (≈ 0.221 µM) | –
2 | CC[C@H]1OC(=O)[C@H](C)[C@@H](O[C@H]2C[C@@](C)(OC)[C@@H](OCCN3CCN(c4ccc5c(c4)c(=O)c(C(=O)O)cn5CC)CC3)[C@H](C)O2)[C@H](C)[C@@H](O[C@@H]2O[C@H](C)C[C@H](N(C)C)[C@H]2O)[C@](C)(O)C[C@@H](C)CN(C)[C@H](C)[C@H]2OC(=O)O[C@@]21C | 32 (≈ 29 µM) | 4 (≈ 3.63 µM) | 4 (≈ 3.63 µM) | ≥ 64 | ≤ 0.125 | 2 (≈ 1.81 µM) | 32 (≈ 29 µM) | 0.25 (≈ 0.227 µM) | 1 (≈ 0.907 µM) | 32 (≈ 29 µM) | 2 (≈ 1.81 µM) | 16 (≈ 14.5 µM) | 4 (≈ 3.63 µM) | –
3 | CC[C@H]1OC(=O)[C@H](C)[C@@H](O[C@H]2C[C@@](C)(OC)[C@@H](OCCNCCNc3cc4c(=O)c(C(=O)O)cn(C5CC5)c4cc3Cl)[C@H](C)O2)[C@H](C)[C@@H](O[C@@H]2O[C@H](C)C[C@H](N(C)C)[C@H]2O)[C@](C)(O)C[C@@H](C)CN(C)[C@H](C)[C@H]2OC(=O)O[C@@]21C | 64 (≈ 57 µM) | 0.5 (≈ 0.445 µM) | 0.5 (≈ 0.445 µM) | ≥ 64 | ≤ 0.125 | 2 (≈ 1.78 µM) | > 64 | ≤ 0.125 | 2 (≈ 1.78 µM) | 2 (≈ 1.78 µM) | 4 (≈ 3.56 µM) | 64 (≈ 57 µM) | 0.25 (≈ 0.223 µM) | –
4 | CC[C@H]1OC(=O)[C@H](C)[C@@H](O[C@H]2C[C@@](C)(OC)[C@@H](OCCNCCNc3cc4c(cc3F)c(=O)c(C(=O)O)cn4C3CC3)[C@H](C)O2)[C@H](C)[C@@H](O[C@@H]2O[C@H](C)C[C@H](N(C)C)[C@H]2O)[C@](C)(O)C[C@@H](C)CN(C)[C@H](C)[C@H]2OC(=O)O[C@@]21C | 64 (≈ 57.8 µM) | 0.25 (≈ 0.226 µM) | 4 (≈ 3.62 µM) | ≥ 64 | ≤ 0.125 | 4 (≈ 3.62 µM) | > 64 | ≤ 0.125 | 4 (≈ 3.62 µM) | 8 (≈ 7.23 µM) | 4 (≈ 3.62 µM) | 64 (≈ 57.8 µM) | 0.5 (≈ 0.452 µM) | 0.25 (≈ 0.226 µM)
5 | CC[C@H]1OC(=O)[C@H](C)[C@@H](O[C@H]2C[C@@](C)(OC)[C@@H](OCCNCCOCCNc3cc4c(cc3F)c(=O)c(C(=O)O)cn4C3CC3)[C@H](C)O2)[C@H](C)[C@@H](O[C@@H]2O[C@H](C)C[C@H](N(C)C)[C@H]2O)[C@](C)(O)C[C@@H](C)CN(C)[C@H](C)[C@H]2OC(=O)O[C@@]21C | 16 (≈ 13.9 µM) | 1 (≈ 0.869 µM) | 4 (≈ 3.48 µM) | ≥ 64 | ≤ 0.125 | 4 (≈ 3.48 µM) | > 64 | ≤ 0.125 | 8 (≈ 6.95 µM) | 32 (≈ 27.8 µM) | 64 (≈ 55.6 µM) | 64 (≈ 55.6 µM) | 0.5 (≈ 0.435 µM) | –
6 | CC[C@H]1OC(=O)[C@H](C)[C@@H](O[C@H]2C[C@@](C)(OC)[C@@H](OCCNCCOCCOCCNc3cc4c(=O)c(C(=O)O)cn(C5CC5)c4cc3Cl)[C@H](C)O2)[C@H](C)[C@@H](O[C@@H]2O[C@H](C)C[C@H](N(C)C)[C@H]2O)[C@](C)(O)C[C@@H](C)CN(C)[C@H](C)[C@H]2OC(=O)O[C@@]21C | 64 (≈ 52.9 µM) | – | 0.5 (≈ 0.413 µM) | ≥ 64 | ≤ 0.125 | 1 (≈ 0.826 µM) | 32 (≈ 26.4 µM) | ≤ 0.125 | 2 (≈ 1.65 µM) | 1 (≈ 0.826 µM) | 2 (≈ 1.65 µM) | 64 (≈ 52.9 µM) | 0.5 (≈ 0.413 µM) | –
7 | CC[C@H]1OC(=O)[C@H](C)[C@@H](O[C@H]2C[C@@](C)(OC)[C@@H](OCCN3CCN(c4ccc5c(c4)c(=O)c(C(=O)O)cn5CC)CC3)[C@H](C)O2)[C@H](C)[C@@H](O[C@@H]2O[C@H](C)C[C@H](N(C)C)[C@H]2O)[C@](C)(O)C[C@@H](C)CN(C)[C@H](C)[C@@H](O)[C@]1(C)O | 64 (≈ 59.5 µM) | 0.25 (≈ 0.232 µM) | 0.5 (≈ 0.465 µM) | ≥ 64 | ≤ 0.125 | 8 (≈ 7.43 µM) | 64 (≈ 59.5 µM) | ≤ 0.125 | 2 (≈ 1.86 µM) | 64 (≈ 59.5 µM) | 4 (≈ 3.72 µM) | 64 (≈ 59.5 µM) | 4 (≈ 3.72 µM) | –
8 | CC[C@H]1OC(=O)[C@H](C)[C@@H](O[C@H]2C[C@@](C)(OC)[C@@H](OCCNCCNc3cc4c(=O)c(C(=O)O)cn(C5CC5)c4cc3Cl)[C@H](C)O2)[C@H](C)[C@@H](O[C@@H]2O[C@H](C)C[C@H](N(C)C)[C@H]2O)[C@](C)(O)C[C@@H](C)CN(C)[C@H](C)[C@@H](O)[C@]1(C)O | 64 (≈ 58.4 µM) | 1 (≈ 0.912 µM) | 8 (≈ 7.29 µM) | ≥ 64 | ≤ 0.125 | 2 (≈ 1.82 µM) | > 64 | ≤ 0.125 | 4 (≈ 3.65 µM) | 16 (≈ 14.6 µM) | 8 (≈ 7.29 µM) | 64 (≈ 58.4 µM) | 0.5 (≈ 0.456 µM) | 0.25 (≈ 0.228 µM)
9 | CC[C@H]1OC(=O)[C@H](C)[C@@H](O[C@H]2C[C@@](C)(OC)[C@@H](OCCNCCNc3cc4c(cc3F)c(=O)c(C(=O)O)cn4C3CC3)[C@H](C)O2)[C@H](C)[C@@H](O[C@@H]2O[C@H](C)C[C@H](N(C)C)[C@H]2O)[C@](C)(O)C[C@@H](C)CN(C)[C@H](C)[C@@H](O)[C@]1(C)O | 32 (≈ 29.6 µM) | – | 1 (≈ 0.926 µM) | ≥ 64 | ≤ 0.125 | 4 (≈ 3.7 µM) | 64 (≈ 59.2 µM) | ≤ 0.125 | 2 (≈ 1.85 µM) | 1 (≈ 0.926 µM) | 2 (≈ 1.85 µM) | 64 (≈ 59.2 µM) | 1 (≈ 0.926 µM) | –
10 | CC[C@H]1OC(=O)[C@H](C)[C@@H](O[C@H]2C[C@@](C)(OC)[C@@H](OCCNCCOCCNc3cc4c(cc3F)c(=O)c(C(=O)O)cn4C3CC3)[C@H](C)O2)[C@H](C)[C@@H](O[C@@H]2O[C@H](C)C[C@H](N(C)C)[C@H]2O)[C@](C)(O)C[C@@H](C)CN(C)[C@H](C)[C@@H](O)[C@]1(C)O | 2 (≈ 1.78 µM) | – | 1 (≈ 0.889 µM) | ≥ 64 | ≤ 0.125 | 8 (≈ 7.11 µM) | > 64 | ≤ 0.125 | 8 (≈ 7.11 µM) | 2 (≈ 1.78 µM) | 8 (≈ 7.11 µM) | 64 (≈ 56.9 µM) | 8 (≈ 7.11 µM) | –
11 | CC[C@H]1OC(=O)[C@H](C)[C@@H](O[C@H]2C[C@@](C)(OC)[C@@H](OCCNCCOCCOCCNc3cc4c(=O)c(C(=O)O)cn(C5CC5)c4cc3Cl)[C@H](C)O2)[C@H](C)[C@@H](O[C@@H]2O[C@H](C)C[C@H](N(C)C)[C@H]2O)[C@](C)(O)C[C@@H](C)CN(C)[C@H](C)[C@@H](O)[C@]1(C)O | 64 (≈ 54 µM) | – | 2 (≈ 1.69 µM) | ≥ 64 | ≤ 0.125 | 4 (≈ 3.38 µM) | 32 (≈ 27 µM) | ≤ 0.125 | 4 (≈ 3.38 µM) | 2 (≈ 1.69 µM) | 1 (≈ 0.844 µM) | 64 (≈ 54 µM) | 1 (≈ 0.844 µM) | –
12 | CC[C@H]1OC(=O)[C@H](C)[C@@H](O[C@H]2C[C@@](C)(OC)[C@@H](OCCCC(=O)NCCNc3cc4c(=O)c(C(=O)O)cn(C5CC5)c4cc3Cl)[C@H](C)O2)[C@H](C)[C@@H](O[C@@H]2O[C@H](C)C[C@H](N(C)C)[C@H]2O)[C@](C)(O)C[C@@H](C)CN(C)[C@H](C)[C@@H](O)[C@]1(C)O | 0.5 (≈ 0.439 µM) | 0.25 (≈ 0.22 µM) | 2 (≈ 1.76 µM) | ≥ 64 | 0.5 (≈ 0.439 µM) | 8 (≈ 7.02 µM) | 64 (≈ 56.2 µM) | ≤ 0.125 | 4 (≈ 3.51 µM) | 2 (≈ 1.76 µM) | 4 (≈ 3.51 µM) | 32 (≈ 28.1 µM) | 4 (≈ 3.51 µM) | ≤ 0.125
13 | CC[C@H]1OC(=O)[C@H](C)[C@@H](O[C@H]2C[C@@](C)(OC)[C@@H](OCCCC(=O)NCCOCCNc3cc4c(=O)c(C(=O)O)cn(C5CC5)c4cc3Cl)[C@H](C)O2)[C@H](C)[C@@H](O[C@@H]2O[C@H](C)C[C@H](N(C)C)[C@H]2O)[C@](C)(O)C[C@@H](C)CN(C)[C@H](C)[C@@H](O)[C@]1(C)O | 4 (≈ 3.38 µM) | – | 1 (≈ 0.845 µM) | ≥ 64 | ≤ 0.125 | 4 (≈ 3.38 µM) | 64 (≈ 54.1 µM) | ≤ 0.125 | 2 (≈ 1.69 µM) | 2 (≈ 1.69 µM) | 8 (≈ 6.76 µM) | 64 (≈ 54.1 µM) | 4 (≈ 3.38 µM) | 0.25 (≈ 0.211 µM)
14 | CC[C@H]1OC(=O)[C@H](C)C(=O)[C@H](C)[C@@H](O[C@@H]2O[C@H](C)C[C@H](N(C)C)[C@H]2O)[C@](C)(OCC=Cc2cnc3ccccc3c2)C[C@@H](C)C(=O)[C@H](C)[C@H]2NC(=O)O[C@@]21C [CETHROMYCIN] | – | – | – | ≥ 64 | ≤ 0.125 | 1 (≈ 1.31 µM) | > 64 | ≤ 0.125 | ≤ 0.125 | 1 (≈ 1.31 µM) | 0.25 (≈ 0.326 µM) | 0.25 (≈ 0.326 µM) | ≤ 0.125 | –
